Data set [1] is described as follows: Cmax in male albino Wistar rat brain at 60 mg/kg, po measured upto 1440 mins by HPLC-MS analysis. Type of data set: ADME, organism-based. The gist of the method: (§1)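 Oral gavage via blunt needle into the stomach of male wild-type rats. Dose was 60 mg/kg from a 16 mM solution in 10% NMP, 25% Kolliphor EL and 65% saline. Rats were sacrificed at 15 time-points from 5 to 1440 min, 3 per point. Plasma and brain were analysed by HPLC-MS with non-compartmental analysis; values are mean ± SE of three.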

A short description of data set [2]: Tmax in male albino Wistar rat brain at 0.018 mg/kg, iv measured upto 1440 mins by HPLC-MS analysis. Type of data set: ADME, organism-based. The gist of the method: (§2)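 Single tail-vein injection into male wild-type rats, 0.1 mL per 100 g body weight. Solutions were 20 or 25 μM in saline with 3% DMSO, giving 0.013 or 0.018 mg/kg. Rats were exsanguinated at 5–1440 min (9 time-points, 3 per point). Plasma and brain levels were measured by HPLC-MS. Parameters came from non-compartmental analysis; values are mean ± SE of three.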

For data set [3], the target named is T1, 3-hydroxyacyl-CoA dehydrogenase type-2 (Homo sapiens) (UniProt Q99714).
T1 sequence (whole entry): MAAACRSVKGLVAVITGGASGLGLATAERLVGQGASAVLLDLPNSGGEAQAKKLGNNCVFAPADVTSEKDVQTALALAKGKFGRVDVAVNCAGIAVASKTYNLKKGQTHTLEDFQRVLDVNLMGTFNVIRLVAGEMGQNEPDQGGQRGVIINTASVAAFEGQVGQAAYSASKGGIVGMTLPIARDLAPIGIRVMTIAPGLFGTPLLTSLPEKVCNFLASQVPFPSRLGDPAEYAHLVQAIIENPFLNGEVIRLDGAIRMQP
Put plainly: Binding affinity to 17beta-HSD10 (unknown origin) assessed as increase in denaturation temperature by differential scanning fluorimetry (DSF) assay. As to conditions: dose 25-50 µM. The gist of the method: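 Thermal shift assay with 1.43 μM 17β-HSD10 in 100 mM potassium phosphate pH 8.0 with SYPRO Orange (1:1000). Compounds were tested at 25 and 50 μmol/L. Fluorescence (Ex/Em 490/575) was recorded over 25–90 °C at 1 °C/min and Tm taken from melting curves. Triplicate; mean ± SD.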

A short description of data set [4]: MRT in male albino Wistar rat plasma at 0.018 mg/kg, iv measured upto 1440 mins by HPLC-MS analysis. Type of data set: ADME, organism-based. The gist of the method:
as §2

A short description of data set [5]: Half life in male albino Wistar rat plasma at 0.018 mg/kg, iv measured upto 1440 mins by HPLC-MS analysis. In kind it is ADME, organism-based. The gist of the method:
as §2

The nature of data set [6]: Tmax in male albino Wistar rat plasma at 0.018 mg/kg, iv measured upto 1440 mins by HPLC-MS analysis. In kind it is ADME, organism-based. The gist of the method:
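Single tail-vein injection in male wild-type rats of a 25 μM dosing solution in saline with 3% DMSO, given at 0.1 mL per 100 g body weight. Three animals were killed at each of 5, 15, 30, 60, 90, 180, 240, 360 and 1440 min and exsanguinated. Plasma levels were measured by HPLC-MS. Parameters came from non-compartmental analysis, reported as mean ± SE of three.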

A short description of data set [7]: Permeability coefficient in male albino Wistar rat assessed as ratio of brain AUC to plasma AUC at 0.018 mg/kg, iv measured upto 1440 mins by HPLC-MS analysis. In kind it is ADME, organism-based. The gist of the method:
as §2

Data set [8] can be described thus: Apparent volume of distribution in male albino Wistar rat plasma at 0.018 mg/kg, iv measured upto 1440 mins by HPLC-MS analysis. Type of data set: ADME, organism-based. As to conditions: read-out: Vz. The procedure, abridged: as §2
Data set [9] can be described thus: AUC (0 to 1440 mins) in male albino Wistar rat brain at 0.018 mg/kg, iv measured upto 1440 mins by HPLC-MS analysis. Type of data set: ADME, organism-based. Particulars: in vivo, 24 h. The gist of the method: as §2
Data set [10] is described as follows: AUC (0 to 1440 mins) in male albino Wistar rat plasma at 60 mg/kg, po measured upto 1440 mins by HPLC-MS analysis. In kind it is ADME, organism-based. As to conditions: in vivo, 24 h. The procedure, abridged: as §1
A short description of data set [11]: AUC (0 to 1440 mins) in male albino Wistar rat plasma at 0.018 mg/kg, iv measured upto 1440 mins by HPLC-MS analysis. In kind it is ADME, organism-based. As to conditions: in vivo, 24 h. The procedure, abridged: as §2
Data set [12] in a line: Cmax in male albino Wistar rat plasma at 0.018 mg/kg, iv measured upto 1440 mins by HPLC-MS analysis. Type of data set: ADME, organism-based. The gist of the method: as §2
The test system of data set [13] is SH-SY5Y. Put plainly: Reduction in glutathione level in human SH-SY5Y cells at 100 uM measured after 4 hrs by monochlorobimane assay. Type of data set: functional, cell-based. The procedure, abridged: (§3)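 SH-SY5Y cells (passages 14–18) in DMEM/F12 with 15% FBS were exposed to compound (0.1–100 μM) for 4 or 24 h. Monochlorobimane was then added to a final 40 μmol/L, and fluorescence (394/490 nm) was followed for 10 min. GSH is the slope as % of control, mean ± SD, triplicate of ≥3 experiments.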

The nature of data set [14]: AUC (0 to 1440 mins) in male albino Wistar rat plasma at 0.013 mg/kg, iv measured upto 1440 mins by HPLC-MS analysis. In kind it is ADME, organism-based. As to conditions: in vivo, 24 h. The procedure, abridged:
as §2

Data set [15] is described as follows: Cmax in male albino Wistar rat brain at 0.013 mg/kg, iv measured upto 1440 mins by HPLC-MS analysis. In kind it is ADME, organism-based. The gist of the method:
as §2

Data set [16] in a line: Permeability coefficient in male albino Wistar rat assessed as ratio of brain AUC to plasma AUC at 0.013 mg/kg, iv measured upto 1440 mins by HPLC-MS analysis. In kind it is ADME, organism-based. The gist of the method: as §2
Data set [17] can be described thus: Cmax in male albino Wistar rat plasma at 0.013 mg/kg, iv measured upto 1440 mins by HPLC-MS analysis. Type of data set: ADME, organism-based. The gist of the method: as §2
The nature of data set [18]: MRT in male albino Wistar rat plasma at 0.013 mg/kg, iv measured upto 1440 mins by HPLC-MS analysis. In kind it is ADME, organism-based. The procedure, abridged: as §2
In data set [19] the test system is SH-SY5Y. Put plainly: Reduction in glutathione level in human SH-SY5Y cells at 100 uM measured after 24 hrs by monochlorobimane assay. In kind it is functional, cell-based. The gist of the method:
as §3

A short description of data set [20]: Apparent volume of distribution in male albino Wistar rat plasma at 0.013 mg/kg, iv measured upto 1440 mins by HPLC-MS analysis. Type of data set: ADME, organism-based. Particulars: read-out: Vz. The gist of the method:
as §2

Data set [21] can be described thus: AUC (0 to 1440 mins) in male albino Wistar rat brain at 0.013 mg/kg, iv measured upto 1440 mins by HPLC-MS analysis. Type of data set: ADME, organism-based. Particulars: in vivo, 24 h. The gist of the method: as §2
In data set [22] the test system is SH-SY5Y. Put plainly: Reduction in dehydrogenase activity in human SH-SY5Y cells at 100 uM measured after 4 to 24 hrs by […] assay. In kind it is functional, cell-based. Particulars: time 4-24 hrs. The gist of the method:
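SH-SY5Y cells (passages 14–18) in DMEM/F12 with 15% FBS were exposed to compound (0.1–100 μM) for 4 and 24 h. WST-1 reagent was added and the absorbance change at 440 nm was read over 0–1 h. Results are % of control cells, mean ± SD, triplicate of ≥3 experiments.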

Data set [23] can be described thus: Tmax in male albino Wistar rat plasma at 0.013 mg/kg, iv measured upto 1440 mins by HPLC-MS analysis. In kind it is ADME, organism-based. The gist of the method:
as §2

Data set [24] can be described thus: Half life in male albino Wistar rat plasma at 0.013 mg/kg, iv measured upto 1440 mins by HPLC-MS analysis. Type of data set: ADME, organism-based. The gist of the method:
as §2

A short description of data set [25]: Tmax in male albino Wistar rat brain at 0.013 mg/kg, iv measured upto 1440 mins by HPLC-MS analysis. Type of data set: ADME, organism-based. The procedure, abridged: as §2

Calls of active or inactive are those of the source. No cut-off for these calls is given here.

In general, Cmax refers to the peak of the concentration-time curve. For orientation: Tmax means the time at which the peak concentration occurs. In general, MRT refers to the average time that molecules of a dose stay in the body. By half-life is commonly meant how long it takes for the measured level to halve. As usually defined, the Kp is tissue or fluid exposure divided by exposure in the circulation. In the case of `O=C(Nc1ccc(O)c(Cl)c1)Nc1nc2ccc(C(=O)O)cc2s1`, the Cmax in [1] worked out at 0.154 nM; in data set [12] it was 1.54 nM. The Tmax in data set [2] is 90 min; in data set [6], 5 min. In addition, in [3], the Activity result is “Dose-Dependent Effect”. In [4], this compound gave an MRT of 15.7 min. In addition, the half-life in data set [5] was 29.4 min. In data set [7], the Kp at 24 h stood at 0.002. Moreover, the Vd in data set [8] came to 135 L/kg. Further, the AUC in [9] came out at 34 pmol·min; in data set [10] it was 212993 pmol·min; in data set [11], 18961 pmol·min.

As to `CC(=O)Nc1ccc2nc(NC(=O)Nc3ccc(O)c(Cl)c3)sc2c1`, the Cmax worked out at 0.206 nM in [1], 0.0126 nM in data set [15] and 0.389 nM in [17]. The Activity result in data set [3] is “Dose-Dependent Effect”. The inhibition entry in the data set on SH-SY5Y [13] and with SH-SY5Y [22] was “Active” each time. Further, the AUC in [14] came to 5832 pmol·min; in [21] it was 3299 pmol·min; in [10] it was 1431047 pmol·min. The Kp at 24 h in data set [16] worked out at 0.566. Besides, the MRT in data set [18] was 24.5 min. For the same compound, the inhibition entry with SH-SY5Y [19] is “inactive”. In addition, the Vd in data set [20] is 147 L/kg. Also, the Tmax in data set [23] was 5 min; in [25] it was 956 min. This compound came in with a half-life in [24] of 15.8 min.

For the origin of these results see ChEMBL document CHEMBL5620402, “Development of submicromolar 17β-HSD10 inhibitors and their in vitro and in vivo evaluation” (Eur J Med Chem, 2023).
